Runt-CBFb FRET – Runt domain-CBFb interaction inhibition. inhibition, % at 20 µM. hit rate 0.46% among 220,000. AID 1496. Cerulean-Runt/Venus-CBFb FRET ratio 530/480, 1 h;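 active = inhibition over about 50% at 20 µM in the single-dose screen, limit read from the data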
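Assay system: Cerulean-Runt domain / Medium: Tris 50 mM pH 7.5, KCl, K2SO4, 0.01% BSA / Timing: protein complex preformed 1 h, compound exposure 1 h, room temperature, dark / Measured by: FRET, excitation 422 nm, emission at 530 and 480 nm / Evaluation: loss of energy transfer signal / Control set: 5 µM unlabeled CBFb as full-inhibition high control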
RanGTP-Imp inh – inhibitors of RanGTP-importin-beta interaction, primary screen, biochemical, FRET, CFP-Ran, YFP-importin-beta, homogeneous; cell-free CFP-Ran/YFP-importin-beta FRET ratio; AID 2216; hit rate 1.1% among 300,000; inhibition, % (no concentration beside the values);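 active = more than half of the replicate wells show a fall in the fluorescence ratio signal beyond about 16%, limit read from the data, passing the limit was not always enough; inconclusive = exactly half of the replicate wells pass the set limit; inactive = fewer than half of replicates pass the limit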
TbHK1 inh – blocks Trypanosoma brucei hexokinase 1 activity. hit rate 0.11% among 220,000. recombinant TbHK1, G6PDH-coupled NADH A340. inhibition, % at 10 µM. AID 1430;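 active = inhibition of 50% or more in the single-dose primary screen; inactive = inhibition below 50%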
Runt-SMMHC FRET – Runt domain-CBFb-SMMHC interaction inhibition | Q01196+Q13951 | Cerulean-Runt/Venus-CBFb-SMMHC FRET ratio 530/480, 1 h | inhibition, % at 20 µM | hit rate 0.74% among 220,000;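 active = mean inhibition across duplicate retests at 20 µM reaching about 50%, limit read from the data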;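 note: inhibitors lower the FRET ratio by blocking Runt binding to CBFb-SMMHC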
Hck-Nef inh – inhibitors of human Hck kinase activated by Nef; P08631; Recombinant Hck-YEEI plus Nef, Z-Lyte FRET kinase assay; inhibition, % at 20 µM; hit rate 0.68% among 220,000; AID 463187;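 active = Hck-Nef kinase inhibition above about 50%, limit read from the data; inactive = inhibition below that limit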
p97 inhibitor – human p97 ATPase inhibition; P55072; recombinant p97 ATPase, Kinase-Glo ATP luminescence, 3 h; hit rate 0.42% among 220,000; inhibition, % at 8 µM; in the data active = inhibition above about 15%
Target sequence (P55072 whole entry, looked up): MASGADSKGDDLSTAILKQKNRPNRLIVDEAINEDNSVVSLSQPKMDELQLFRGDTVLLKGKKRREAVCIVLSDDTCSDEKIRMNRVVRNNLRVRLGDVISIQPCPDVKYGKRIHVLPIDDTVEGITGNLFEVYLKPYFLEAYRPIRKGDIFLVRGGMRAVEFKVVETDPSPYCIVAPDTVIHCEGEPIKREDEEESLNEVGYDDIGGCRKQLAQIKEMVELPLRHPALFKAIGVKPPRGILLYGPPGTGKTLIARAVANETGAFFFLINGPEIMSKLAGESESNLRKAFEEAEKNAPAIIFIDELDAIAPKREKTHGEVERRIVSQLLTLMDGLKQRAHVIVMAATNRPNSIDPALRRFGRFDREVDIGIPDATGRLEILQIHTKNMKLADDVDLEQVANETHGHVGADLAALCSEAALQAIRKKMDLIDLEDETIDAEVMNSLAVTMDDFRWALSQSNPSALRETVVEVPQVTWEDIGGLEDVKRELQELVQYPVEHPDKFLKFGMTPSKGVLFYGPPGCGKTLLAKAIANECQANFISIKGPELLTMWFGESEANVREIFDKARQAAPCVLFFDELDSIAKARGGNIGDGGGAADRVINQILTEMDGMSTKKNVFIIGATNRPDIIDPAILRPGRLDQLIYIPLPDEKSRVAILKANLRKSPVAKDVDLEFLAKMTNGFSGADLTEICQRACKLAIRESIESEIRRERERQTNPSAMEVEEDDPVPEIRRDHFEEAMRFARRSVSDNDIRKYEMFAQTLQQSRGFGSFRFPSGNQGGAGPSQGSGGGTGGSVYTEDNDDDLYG
YIC counter – counter-screen YIC FRET for RanGTP-importin-beta inhibitors | Purified YIC probe, intramolecular FRET ratio YFP/CFP | shares compounds with RanGTP-Imp inh | IC50, µM | hit rate 40% among 1,000;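 active = fitted half-maximal inhibitory concentration no more than tenfold above the top dose tested; inconclusive = flat fit with 30 to 70% activity, or poor fit; inactive = half-maximal concentration beyond tenfold above the top dose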
Hck-Nef confirm – Hck-Nef kinase inhibition, confirmation. shares compounds with Hck-Nef inh. Recombinant Hck-YEEI:Nef, Z-Lyte FRET kinase assay. calls only at 10 µM. hit rate 28% among 1,300;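 active = average inhibition of at least 50%, with Z-scores no higher than 3 in both the phospho-tyrosine peptide and fluorescence counterscreens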
Large screens that a line does not name were inactive (follow-up assays come after a bar, where shown). Shown are actives, neighbours in structure and some others; about 2.1% of the full set was active somewhere.

Cc1cc2c(c(=O)n1C1CC1)C(c1cccc(Cl)c1)C(C#N)=C(N)O2 (stereo unspecified)	RanGTP-Imp inh 20 | YIC counter inactive
Cc1occc1-c1nnc(SCC(=O)Nc2ccccc2-c2ccccc2)n1C	none
NS(=O)(=O)c1ccc(NC(=O)COC(=O)c2cc([N+](=O)[O-])ccc2Cl)cc1	none
Cc1ccc(NC(=O)COC(=O)c2cc(C)nc3ccccc23)c([N+](=O)[O-])c1	none
CCCCc1cc(=O)oc2c(C)c(OCC(=O)NCc3ccccn3)ccc12	RanGTP-Imp inh 30.6 (no result: Runt-CBFb FRET, TbHK1 inh, Runt-SMMHC FRET, Hck-Nef inh, p97 inhibitor) | YIC counter inactive
NC(=O)CSc1nnc2ccc(-c3ccc(F)cc3)nn12	none
S=c1[nH]nc(CSc2nc3ccccc3s2)n1C1CCCCC1	none
NC(=O)c1sc2nccc(Nc3ccccc3)c2c1N	RanGTP-Imp inh 39.1 | YIC counter inactive
CN1CCN/C1=C(/C(Cl)=C(Cl)Cl)[N+](=O)[O-]	none
O=[N+]([O-])c1cc(CN2CCCC2)ccc1Sc1ccc(Cl)cc1	RanGTP-Imp inh 19.4 | YIC counter inactive
Cc1cc(N2CCCCCC2)nc2ccc(F)cc12	none (no result: Runt-CBFb FRET, Runt-SMMHC FRET)
CCOC(=O)c1cc(C#N)c(SCC(=O)c2cc(C#N)c(SC)nc2C)nc1C	RanGTP-Imp inh 19.8 (no result: TbHK1 inh, Hck-Nef inh, p97 inhibitor)
N#Cc1c(SCC(=O)Nc2nncs2)sc2c(O)cc(=O)[nH]c12	none (no result: Runt-CBFb FRET, TbHK1 inh, Runt-SMMHC FRET, Hck-Nef inh, p97 inhibitor)
COc1ccc(CCNC(=O)CC(c2ccccc2)c2cc(C)ccc2O)cc1OC (stereo unspecified)	none (no result: Runt-CBFb FRET, TbHK1 inh, Runt-SMMHC FRET, Hck-Nef inh, p97 inhibitor)
CC(C)(C)NC(=O)Cn1c(Cl)nc2ccccc21	none
O=c1c2c(-c3ccc(Cl)cc3)csc2ncn1/N=C/c1cccc([N+](=O)[O-])c1O	Hck-Nef inh 89 | Hck-Nef confirm active
CCN1CCN(Cc2ccc(NC(=O)c3ccc(C)c(NC(=O)c4ccno4)c3)cc2C(F)(F)F)CC1	Hck-Nef inh 101.2 (no result: p97 inhibitor) | Hck-Nef confirm active
COc1ccc(-c2cc3ccccc3oc2=O)cc1NC(=S)NC(=O)c1ccc2c(c1)OCCO2	RanGTP-Imp inh inconclusive, Hck-Nef inh 50.6 (no result: Runt-CBFb FRET) | Hck-Nef confirm active
COc1ccccc1Cc1nc2ccccc2n1S(=O)(=O)c1ccc(Cl)cc1	none
CCOC(=O)Cc1c(C)c2c(O)cc(O)cc2oc1=O	Runt-SMMHC FRET 67.6, Hck-Nef inh 50.0 | Hck-Nef confirm inactive
Cc1cc(Br)c(NC(=O)c2c(-c3c(Cl)cccc3Cl)noc2C)c(Br)c1	none
COc1cc(-c2cc(=O)c3c(O)c(OC)c(OC)c(O)c3o2)ccc1O	Hck-Nef inh 67.3 | Hck-Nef confirm active
CCN(CC)CCCN1C(=O)C(O)=C(C(=O)c2cc3ccccc3o2)C1c1ccccn1 (stereo unspecified)	none (no result: RanGTP-Imp inh)
Cc1nc(NCC2CCCO2)c2nnn(Cc3c(F)cccc3Cl)c2n1 (stereo unspecified)	none
Brc1ccc(C=Nc2ccc3c(c2)OCCOCCOCCO3)s1	none
Cc1ccccc1CSc1ccc(-c2ccc3c(c2)OCO3)nn1	none
Cc1n[nH]c(C)c1CCC(=O)N/N=C/C=C/c1ccccc1	none
COc1ccc(-c2cnnc(N/N=C/c3ccc(O)cc3)n2)cc1	Hck-Nef inh 71.3 | Hck-Nef confirm inactive
O=C(NC1CCCCC1)C(c1ccc(F)cc1)N(C(=O)c1cccs1)c1ccc2c(c1)OCO2 (stereo unspecified)	none
Cc1nnc(N/N=C/c2ccc(-c3ccccc3F)o2)n1N	RanGTP-Imp inh inconclusive
CCOc1ccc(-n2c(N)c(C(=O)NCc3ccco3)c3nc4ccccc4nc32)cc1	RanGTP-Imp inh 25, Runt-SMMHC FRET 86, Hck-Nef inh 53 | YIC counter 21 | Hck-Nef confirm inactive
CC(C)C[C@@H](CO)N1CCN(Cc2cccnc2)CCC1=O	none (no result: Runt-CBFb FRET, TbHK1 inh, Runt-SMMHC FRET, Hck-Nef inh, p97 inhibitor)
CCOC(=O)c1[nH]c2ccc(OC)cc2c1NC(=O)CCN1CCC(C)CC1	none
CC1(C)Cc2c(cnn2-c2ccc(F)cc2)C(NC(=O)CCCN2CCCCC2=O)C1 (stereo unspecified)	none (no result: Runt-CBFb FRET, TbHK1 inh, Runt-SMMHC FRET, Hck-Nef inh, p97 inhibitor)
O=C1NCCCC1C(=O)N/N=C/c1cccc(O)c1 (stereo unspecified)	none
CN(C)CCCNC(=O)C1CCNCC1	none
C/C(=N/NC(=O)c1cc2ccccc2cc1O)C1C(=O)c2ccccc2C1=O	Hck-Nef inh 82 | Hck-Nef confirm active
S=c1[nH]nc(-c2cc(-c3ccccc3)n[nH]2)n1/N=C/c1c(Cl)cccc1Cl	Hck-Nef inh 72 | Hck-Nef confirm active
NC(=S)n1[nH]c(-c2ccc([N+](=O)[O-])cc2)c(N=Nc2cccc([N+](=O)[O-])c2)c1=O	Hck-Nef inh 76 | Hck-Nef confirm active
Cc1c(Cl)c([N+](=O)[O-])nn1CCCC(=O)Nc1sc2c(c1C(N)=O)CCC(C)C2 (stereo unspecified)	RanGTP-Imp inh 24.4 | YIC counter inactive
COc1ccccc1C(=O)N1CCN(Cc2ccc3c(c2)OCO3)CC1	RanGTP-Imp inh inconclusive
CC1=C(C#N)C(=O)NC(=O)/C1=C\c1ccc(-c2cc(C)c(C)cc2[N+](=O)[O-])o1	Hck-Nef inh 90.8 | Hck-Nef confirm active
O=c1cc(O)sc2ccccc12	RanGTP-Imp inh 16.5
Oc1c(C=NCc2ccccc2)sc2ccccc12	RanGTP-Imp inh inconclusive, Runt-SMMHC FRET 64.1
CCOC(=O)c1c(NC(=O)/C=C/C(=O)O)sc(C)c1-c1ccc(F)cc1	Hck-Nef inh 51 | Hck-Nef confirm active
NNc1ncnc2c1cnn2-c1ccccc1	none
CN(C(=O)CSc1nc2c(cnn2-c2ccccc2)c(=O)[nH]1)C1CCS(=O)(=O)C1 (stereo unspecified)	none
CCC(=O)Nc1cc(-c2cc3ccccc3oc2=O)ccc1OC	none
O=C(O)c1ccccc1C(=O)c1ccc2c(c1)CCC2	none (no result: Runt-CBFb FRET, TbHK1 inh, Runt-SMMHC FRET, Hck-Nef inh, p97 inhibitor)
COc1ccc(/C=c2\s/c(=C\C(=O)C(C)(C)C)[nH]c2=O)cc1O	RanGTP-Imp inh inconclusive, Hck-Nef inh 71 | Hck-Nef confirm active
Cc1c(O)ccc2c(CN3CCN(CCO)CC3)cc(=O)oc12	RanGTP-Imp inh 56, Runt-SMMHC FRET 79, Hck-Nef inh 63 | Hck-Nef confirm inactive
Cc1cccc(/C(N)=N/OC(=O)c2cccs2)c1	none
Cc1ccc(Nc2nc(N)[nH]c(=O)c2N=O)cc1	RanGTP-Imp inh 28.9 | YIC counter 18.9
Cc1cccc(C(=O)Nc2sc(C(=O)N3CCCC3)c(C)c2C#N)c1	none
COc1ccc(-c2coc3c(C)c4oc(=O)c(CCC(=O)O)c(C)c4cc23)cc1	none (no result: Runt-CBFb FRET, TbHK1 inh, Runt-SMMHC FRET, Hck-Nef inh, p97 inhibitor)

Screening results deposited in PubChem by several laboratories.
